PostGolgi yeast: phenotypic screen on post-Golgi transport, primary screen | post-Golgi transport phenotypic cell assay | inhibition, % at 10 µM | actives 0.9% (n = 98,000) | AID 739, 2007;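 also: yeast cells grown in 1536-well plates; yeast grown about 18 h at 30C before absorbance read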
Ecoli WT expand: growth inhibitors of wild-type E. coli, primary screen, strain BW25113, expanded library, OD600. actives 0.15% (n = 98,000). AID 710, 2007. OD600 absorbance. growth inhibition, % at 100 µM;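 active = growth inhibition above about 50% at one test dose, limit read from the data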;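 also: growth measured after 20 h incubation at 37 °C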
PostGolgi ctrl: growth inhibition of yeast control strain, primary screen, counter-screen for post-Golgi transport modulator project; efflux-deficient yeast background strain, growth absorbance A615, 16 h; inhibition, % at 10 µM; actives 5% (n = 98,000); AID 738, 2007
EphB4 antag: EphB4-ephrin-B2 interaction antagonists, primary screen, biochemical, TNYL-RAW peptide probe, fluorescence polarization; Ephrin type-B receptor 4 (Homo sapiens), P54760; EphB4 LBD / TNYL-RAW-Alexa532 peptide; actives 0.15% (n = 97,000); inhibition, % at 7 µM;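 active = inhibition above the screen-wide mean inhibition plus 3 SD, cut at about 15% in these data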;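 also: 0% = DMSO wells and 100% = excess unlabeled TNYL-RAW peptide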
Target sequence (P54760 whole entry, looked up, the tested form may be a part): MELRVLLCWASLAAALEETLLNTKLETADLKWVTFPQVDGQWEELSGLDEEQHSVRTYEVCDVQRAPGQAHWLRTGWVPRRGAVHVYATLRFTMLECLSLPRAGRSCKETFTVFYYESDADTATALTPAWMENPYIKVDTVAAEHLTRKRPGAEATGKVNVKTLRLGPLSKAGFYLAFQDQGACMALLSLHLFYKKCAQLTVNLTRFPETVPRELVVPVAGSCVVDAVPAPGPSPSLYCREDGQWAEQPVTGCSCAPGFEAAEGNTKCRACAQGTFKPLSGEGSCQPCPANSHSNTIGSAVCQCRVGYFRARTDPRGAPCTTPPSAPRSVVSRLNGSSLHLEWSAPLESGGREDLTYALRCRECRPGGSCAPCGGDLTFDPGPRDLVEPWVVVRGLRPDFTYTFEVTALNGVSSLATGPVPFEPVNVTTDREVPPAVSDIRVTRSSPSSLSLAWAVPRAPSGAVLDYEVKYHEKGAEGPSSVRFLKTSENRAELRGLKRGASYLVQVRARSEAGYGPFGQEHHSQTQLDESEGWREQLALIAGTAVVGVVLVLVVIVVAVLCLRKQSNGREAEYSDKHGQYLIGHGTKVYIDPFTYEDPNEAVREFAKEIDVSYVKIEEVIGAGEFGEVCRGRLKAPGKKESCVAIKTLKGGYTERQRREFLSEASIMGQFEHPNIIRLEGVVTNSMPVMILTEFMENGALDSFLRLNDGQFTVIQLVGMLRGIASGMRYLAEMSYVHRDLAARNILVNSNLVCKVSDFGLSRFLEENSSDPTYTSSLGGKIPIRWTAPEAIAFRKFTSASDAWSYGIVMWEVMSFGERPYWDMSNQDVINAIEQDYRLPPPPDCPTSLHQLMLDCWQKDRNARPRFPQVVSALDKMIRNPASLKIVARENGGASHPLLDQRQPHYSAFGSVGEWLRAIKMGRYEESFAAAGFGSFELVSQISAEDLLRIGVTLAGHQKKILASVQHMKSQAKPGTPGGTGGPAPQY
tolC growth inh: growth inhibitors of E. coli tolC mutant, primary screen, strain BW25113 ΔtolC::kan, 384-well | OD615 | growth inhibition, % at 10 µM (by protocol) | actives 2.2% (n = 65,000) | AID 573, 2007;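 active = growth inhibition at or above a cutoff equal to the mean over every tested compound plus 3 SD, cut at about 60% in these data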;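 also: growth measured after 20 h incubation at 37 °C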
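Test system: tolC-deleted E. coli BW25113 | Medium: LB with kanamycin 50 µg/mL | Compound dosing: Single concentration, 10 µM final per compound | Schedule: 37 °C, 20 h exposure | Measured by: OD at 615 nm | Evaluation: Percent growth inhibition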
Numbers without * were called inactive; . = not tested or not shown. Only some compounds are listed: those with a hit (about 6% of all), similar ones and a draw of the others. Rule as the data show it, unless noted: active = inhibition above about 30%; inactive = the rest.

SMILES	PostGolgi yeast	Ecoli WT expand	PostGolgi ctrl	EphB4 antag	tolC growth inh
c1ccc(Cc2nn3c(C4COc5ccccc5O4)nnc3s2)cc1 (centres undefined)	-5	0	18	6	17
CC(C)c1nc(SCC(=O)N2CCCc3ccccc32)c2c(=O)n(C)c(=O)n(C)c2n1	10	-6	35*	1	.
O=C(CN(c1ccccc1)S(=O)(=O)c1ccccc1[N+](=O)[O-])NN=C1CCCCCCC1	-7	-5	3	-12	.
O=S(=O)(Nc1cccnc1)c1ccc(Cl)cc1	-1	14	8	3	.
Cc1[nH]nc(-c2ccc(O)cc2O)c1Oc1ccccc1	-1	15	21	.	4
CCCCCSc1nc2c(c(=O)[nH]c(=O)n2C)n1CCc1ccccc1	.	.	.	.	8
O=C(CSc1nnc(Cc2cccs2)n1Cc1ccco1)Nc1cc(Cl)cc(Cl)c1	-16	-24	35*	-4	91*
CCC(=O)Nc1cccc(NC(=O)CSc2nnc(-c3ccc(NS(C)(=O)=O)cc3)n2CC)c1	-1	-1	15	0	.
Cc1occc1-c1nnc(SCC(=O)Nc2nc3ccccc3s2)o1	0	-4	-5	3	.
CON1C(=O)C(=O)N(OC)C(C)(C)C1C (centres undefined)	5	-2	31*	7	.
Cc1ccccc1N1CCN(C(=O)C2CCCCC2)CC1	6	0	22	-1	25
Cn1c2c(c(=O)n(C)c1=O)C(C(F)(F)F)(C(F)(F)F)N=C(c1ccccc1Cl)N2	31*	2	21	5	.
Cc1sc2nc(C3CC3)nc(NCCNS(C)(=O)=O)c2c1C	2	5	-7	4	-2
CCS(=O)(=O)N1Cc2ccccc2CC1C(=O)N1CCN(c2cccc(C)c2C)CC1 (centres undefined)	9	-6	2	-8	23
COc1ccc(N/C=C(\C#N)c2nc3ccccc3n2C)c(OC)c1	24	-9	49*	6	22
Cn1c(=O)c2c(ncn2CC(=O)N2CCN(c3ccc(F)cc3)CC2)n(C)c1=O	4	3	8	-4	-12
CCCN(CC1CC1)C(=O)CSc1nnc(-c2cc(-c3cccs3)nc3ccccc23)o1	-13	-18	1	-1	.
Cc1ccc2nc(NC(=O)C3CCN(S(=O)(=O)c4cccs4)CC3)sc2c1	38*	-17	44*	-1	34
CCCn1c(N2CCC(Cc3ccccc3)CC2)nc2c1c(=O)[nH]c(=O)n2C	9	-2	52*	5	53
COc1ccc(O)c(-c2cc(C(F)(F)C(F)F)nc(-c3ccccc3)n2)c1	1	-10	6	0	.
CCCNC(=O)c1ccc2nc(-c3ccccc3)c(-c3ccccc3)nc2c1	10	-2	27	4	.
CC(=O)Nc1ccc(-c2cc(-c3ccc(NC(C)=O)cc3)nc(-c3ccccc3)n2)cc1	-7	-2	7	4	.
COc1ccccc1N(C(C)=O)c1nc(C)cc(C)c1C#N	.	.	.	9	.
Cc1ccc2[nH]c(C)c(/C=N/Nc3nc4ccccc4s3)c2c1	49*	-1	69*	5	.
O=C(Cn1ncc2c1-c1ccccc1OC2)N(Cc1ccco1)C1CCCCC1	1	6	32*	-2	38
SMILES	PostGolgi yeast	Ecoli WT expand	PostGolgi ctrl	EphB4 antag	tolC growth inh
CCCS(=O)(=O)c1cn2cccc(N)c2c1S(=O)(=O)CCC	-1	-1	31*	.	8
N#CC1=C(SCC(N)=O)NC2=C(C(=O)c3ccccc32)C1c1ccc(Cl)cc1 (centres undefined)	4	-1	11	-1	.
CC(=O)Nc1cccc(C(=O)OC(C(=O)c2ccc(C)c(C)c2)c2ccccc2)c1 (centres undefined)	-2	-7	25	7	.
Cn1c(=O)n(Cc2ccccc2)c(=O)c2c1nc1n2CCCN1Cc1ccccc1	-5	9	32*	-7	62*
COc1ccc(/C=C(/C(=O)c2ccc(Cl)cc2Cl)n2cncn2)cc1	85*	5	33*	5	.
O=C(Cc1ccccc1)Nc1ccccc1N1CCN(c2ccccc2)CC1	6	0	5	-2	63*
N#CC1=C(N)Oc2n[nH]c(-c3cccs3)c2C1c1ccsc1 (centres undefined)	8	-2	8	8	98*
O=c1oc2ccccc2c(O)c1CN1CCCCC1	6	-1	30*	.	32
O=C(N/N=C/c1cc([N+](=O)[O-])ccc1N1CCNCC1)c1ccc([N+](=O)[O-])cc1	-7	5	4	4	.
COc1ccc(C(=O)Oc2ccc3oc(=O)sc3c2)cc1	3	-11	6	3	.
Cc1ccc(O)c(N=CC2=C(O)c3ccccc3C2=O)c1	1	-7	32*	-3	28
CCSc1nc(N)nc(-c2cccs2)c1C#N	28	6	40*	-1	.
N#Cc1cccc(NC(=O)Nc2cccs2)c1	-4	73*	7	-1	16
c1ccc(-c2nnc(N3CCN(c4ccccn4)CC3)c3ccccc23)cc1	8	0	69*	3	28
O=C1c2cccc3c(N4CCCCC4)ccc(c23)C(=O)N1CCO	13	-6	13	-5	.
O=c1c(C(c2ccccc2)c2c(O)sc3ccccc3c2=O)c(O)sc2ccccc12	-3	-11	15	0	.
Cc1nnc(NC(=O)Cn2cnc3c2c(=O)n(C)c(=O)n3C)s1	.	.	.	-2	.
Cc1nn(-c2ccccc2)c(Cl)c1C(=O)NCC(=O)O	1	0	4	5	-32
COc1cc(NC(=O)c2cnn3c(C)cc(C)nc23)c(OC)cc1Cl	0	-5	41*	-1	20
Cc1ccc(-c2c3c(=O)n(C)c(=O)n(C)c3cn2N2CCOCC2)cc1	-2	-8	51*	5	10
Fc1ccc(CSc2nc3ccccc3[nH]2)c2ccccc12	2	-4	47*	5	.
Cc1cccc(NC(=O)C2CCCN2C(=O)OCC(C)C)c1C (centres undefined)	-3	-11	35*	4	-3
C#CCSc1nnc(-c2sc(-c3ccccc3)nc2C)n1C	9	3	9	-3	.
O=C(c1ccc2c(=O)n(Cc3ccc4c(c3)OCO4)c(=S)[nH]c2c1)N1CCCCC1	-5	-5	4	7	-13
CCOC(=O)NC(Nc1ncccn1)(C(F)(F)F)C(F)(F)F	-1	-1	1	0	7
CCOc1cccc(NC(=O)C2CC(=O)N(C)C(=Nc3ccccc3)S2)c1 (centres undefined)	6	-4	16	-5	57
Cc1[nH]c(=O)[nH]c(=O)c1S(=O)(=O)N1c2ccc(F)cc2CCC1C (centres undefined)	-3	5	4	-2	2
COCCn1nnnc1C(C(C)C)N1CCOCC1 (centres undefined)	5	2	40*	-10	-5

Compound activity (PubChem BioAssay)
